Molecules are shown by their SMILES. Active and inactive are the calls of the source.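 How the source made its calls, unless noted: active means Her2 level under about 52% in both replicate screens, with viability over 70% of control (limit read from the data); inconclusive means Her2 under the limit in one screen only, or viability under 70%; inactive means Her2 level above the set limit.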

A short description of test [1]: reducers of endogenous Her2 protein level, primary screen, SKBR3 breast tumor cells, AlphaScreen, ATP viability (AID 461).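 On Her2 level: lower value means less Her2 protein in the cells.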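 On viability: percent of carrier control wells set as 100% viability.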 The following applies: 18-24 h, measured here: SKBR3 viability, ATP luminescence, at 10 µM. A general note: Bead proximity is the source of the signal in Alpha formats.
The target in test [2] is Receptor tyrosine-protein kinase erbB-2 (Homo sapiens) (UniProt P04626). The description is as above. The following applies: 18-24 h, at 10 µM, stronger effect = lower value.
Chain of Receptor tyrosine-protein kinase erbB-2 (Homo sapiens) (P04626 whole entry, looked up): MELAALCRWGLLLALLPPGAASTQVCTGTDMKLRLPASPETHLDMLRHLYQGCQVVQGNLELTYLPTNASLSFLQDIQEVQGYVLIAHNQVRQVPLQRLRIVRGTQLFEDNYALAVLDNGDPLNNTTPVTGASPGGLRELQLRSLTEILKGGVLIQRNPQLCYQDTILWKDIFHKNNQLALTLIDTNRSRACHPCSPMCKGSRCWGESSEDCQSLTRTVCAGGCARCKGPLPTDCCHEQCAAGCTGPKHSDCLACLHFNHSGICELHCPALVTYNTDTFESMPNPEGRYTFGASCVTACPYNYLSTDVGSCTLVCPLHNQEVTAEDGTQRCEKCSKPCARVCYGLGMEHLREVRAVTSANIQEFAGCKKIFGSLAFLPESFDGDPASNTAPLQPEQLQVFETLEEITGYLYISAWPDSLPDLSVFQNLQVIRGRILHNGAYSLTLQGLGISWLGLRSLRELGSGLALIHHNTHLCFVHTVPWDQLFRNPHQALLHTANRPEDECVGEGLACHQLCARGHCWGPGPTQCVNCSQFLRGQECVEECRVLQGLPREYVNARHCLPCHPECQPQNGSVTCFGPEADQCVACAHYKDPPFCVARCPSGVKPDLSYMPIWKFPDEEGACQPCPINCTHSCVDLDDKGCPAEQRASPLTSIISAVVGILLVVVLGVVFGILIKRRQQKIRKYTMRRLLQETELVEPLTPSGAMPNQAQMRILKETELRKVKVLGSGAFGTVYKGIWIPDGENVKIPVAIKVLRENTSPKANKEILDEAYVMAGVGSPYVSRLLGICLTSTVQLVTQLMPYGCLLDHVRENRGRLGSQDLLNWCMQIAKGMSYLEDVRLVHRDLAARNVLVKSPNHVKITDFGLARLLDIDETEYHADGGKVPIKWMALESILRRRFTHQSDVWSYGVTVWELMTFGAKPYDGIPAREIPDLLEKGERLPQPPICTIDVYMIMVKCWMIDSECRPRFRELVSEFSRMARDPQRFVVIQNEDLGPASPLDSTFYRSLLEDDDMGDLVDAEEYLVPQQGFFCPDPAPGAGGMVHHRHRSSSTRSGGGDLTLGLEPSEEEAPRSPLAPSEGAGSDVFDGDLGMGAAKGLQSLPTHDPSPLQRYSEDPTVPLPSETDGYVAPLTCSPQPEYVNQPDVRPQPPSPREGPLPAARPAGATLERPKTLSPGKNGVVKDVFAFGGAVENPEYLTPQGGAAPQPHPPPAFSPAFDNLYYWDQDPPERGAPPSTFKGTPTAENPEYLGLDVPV
The nature of test [3]: SK-BR-3 cell growth inhibitors, pilot screen, 24 h, human (AID 572;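 active means viability at or below 10% of carrier control in both of two separate runs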;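 further: compound exposure lasted between 18 and 24 h rather than exactly 24 h; 100% = carrier-treated control wells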). Particulars: SK-BR-3 viability, CellTiter-Glo luminescence, at 10 µM, stronger effect = lower value. In general terms: ATP-based viability assays read luminescence as a measure of living cells.
Test [4] is described as follows: HUVEC growth inhibition – cell-based, human, primary screen (AID 575;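 active means viability at or below 30% in both replicate assays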;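 further: 100% = median of untreated cell wells with 0.1% DMSO on each plate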). Particulars: HUVEC proliferation, CellTiter-Glo luminescence, 72 h; at 10 µM; stronger effect = lower value. The method in brief:
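Test system: primary human umbilical vein endothelial cells; medium: endothelial basal medium with 2% FBS plus growth supplements; dosing: 10 µM compound only; times: 72 h treatment at 37 °C; signal: CTG luminescence; read-out: % viability relative to median vehicle-well signal on each plate; control set: vehicle and MePR control wells; plate: 384-well, collagen-coated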

The nature of test [5]: growth inhibitors of H69AR lung tumor, primary screen, human, duplicate replicates (AID 580;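 active means viability at or under a set limit in both replicates, limit being median viability minus 3 SD, cut at about 48% in these data, passing the limit was not always enough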;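 further: 100% = mean luminescence of untreated wells and 0% = no signal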). Particulars: H69AR lung tumor cells viability, ATP luminescence, 72 h; at 10 µM; stronger effect = lower value.
Test [6] in a line: reversal of MRP1-mediated doxorubicin resistance, pilot screen, H69AR cells, doxorubicin co-treatment (AID 601;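 active means viability loss from added drug above about 55%, and viability with drug at most 40%, in both replicates, limit read from the data, passing the limit was not always enough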). The following applies: CellTiter-Glo, 72 h, at 10 µM; for differential viability (reversal): stronger effect = higher value.
Test [7] in a line: 384-well plate pilot, post-Golgi transport modulator project, inhibition of yeast transport mutant growth (AID 636; in the data active means inhibition above about 31%). The following applies: absorbance 615 nm, about 18 h, stronger effect = higher value.
Test [8] in a line: growth suppression of yeast trafficking mutant, preliminary HTS, modulators of trafficking downstream of Golgi apparatus project, 1536-format plate, OD 615 nm (AID 637; in the data active means inhibition above about 30%). Particulars: yeast transport mutant growth, absorbance 615 nm, 18 h; stronger effect = higher value.
Setting [9] is: H69AR cells + 2 uM doxorubicin, measured here: viability with 2 uM doxorubicin, stronger effect = lower value.
Where [10] appears, read: H69AR cells, compound alone cytotoxicity.

On to `CN(C)c1ccc(-c2nn3c(-c4ccc(Cl)cc4Cl)nnc3s2)cc1`, for which the viability – broadly, a read-out of living cells in per cent, often relative to untreated cells – is 100% in test [1]; 100% (inactive) in test [3]; 46.7% (inactive) in test [4]; 15.1% (active) in test [5]; 57.7% in test [6] (setting [9]); 15.1% in test [6] (setting [10]). For the same compound, in test [2], the Her2 level is 71% (inactive). Further, the differential viability (reversal) in test [6] (H69AR cells + 2 uM doxorubicin) was -42.6% (inactive). Besides, the inhibition (as a rule, the drop in the measured response relative to a control, in per cent) in test [7] is -6.08% (inactive); in test [8], 5.08% (inactive).

Turning to `c1ccc(OCCCn2nnc(-c3cccnc3)n2)cc1`, the viability was 110% in test [1]; 110% (inactive) in test [3]; 103% (inactive) in test [4]; 108% (inactive) in test [5]; 97.3% in test [6] (setting [9]); 108% in test [6] (setting [10]). Besides, in test [2], the Her2 level was 87.5% (inactive). Also, the differential viability (reversal) in test [6] (H69AR cells + 2 uM doxorubicin) was 10.3% (inactive). For the same compound, the inhibition in test [7] is -3.68% (inactive); in test [8], -5.83% (inactive).

Consider `CCC1(C)Cc2c(C#N)c(N)n(N)c(=S)c2CO1` (stereo not given), for which the viability in test [1] was 102%; in test [3], 102% (inactive); in test [4], 85.1% (inactive); in test [5], 81.7% (inactive); in test [6] (setting [9]), 89.3%; in test [6] (setting [10]), 81.7%. Further, the Her2 level in test [2] was 97.5% (inactive). For the same compound, in test [6] (H69AR cells + 2 uM doxorubicin), the differential viability (reversal) is -7.55% (inactive). Also, the inhibition was 0.91% (inactive) in test [7] and -2.13% (inactive) in test [8].

Turning to `CCOC(=O)CSc1nnc(-c2ccc(S(=O)(=O)N3CCOCC3)cc2)n1-c1ccccc1`, the viability in test [1] is 93%; in test [3], 93% (inactive); in test [4], 94.4% (inactive); in test [5], 105% (inactive); in test [6] (setting [9]) it was 87.7%; in test [6] (setting [10]) it was 105%. For the same compound, in test [2], the Her2 level was 83.5% (inactive). Further, the differential viability (reversal) in test [6] (H69AR cells + 2 uM doxorubicin) is 17.4% (inactive). Further, the inhibition is -1.97% (inactive) in test [7] and 1.43% (inactive) in test [8].

Take `O=C(c1cccnc1)N1CCc2ccccc21`: the viability in test [1] was 74%; in test [3], 74% (inactive); in test [4], 88.1% (inactive); in test [5], 95% (inactive); in test [6] (setting [9]), 111%; in test [6] (setting [10]), 95%. The Her2 level in test [2] was 77.5% (inactive). In test [6] (H69AR cells + 2 uM doxorubicin), the differential viability (reversal) is -16.3% (inactive). The results for the inhibition in test [7] and in test [8] were -5.68% (inactive) and -0.16% (inactive), respectively.

Turning to `C=CS(=O)(=O)c1ccc(Oc2ccc(S(=O)(=O)C=C)cc2)cc1`, the viability in test [1] was 243%; in test [3] it was 243% (inactive); in test [4], 97% (inactive); in test [5], 1.27% (active); in test [6] (setting [9]) it was 0.865%; in test [6] (setting [10]), 1.27%. Besides, in test [2], the Her2 level is 21% (active). For the same compound, in test [6] (H69AR cells + 2 uM doxorubicin), the differential viability (reversal) is 0.405% (inactive). The inhibition in test [7] is -4.67% (inactive); in test [8], 1.77% (inactive).

`CCCC1C(C#N)=C(N)Oc2n[nH]c(C(C)(C)C)c21` (stereo not given): the viability is 106% in test [1]; 106% (inactive) in test [3]; 95.1% (inactive) in test [4]; 105% (inactive) in test [5]; 94.4% in test [6] (setting [9]); 105% in test [6] (setting [10]). Besides, in test [2], the Her2 level was 99.5% (inactive). In addition, in test [6] (H69AR cells + 2 uM doxorubicin), the differential viability (reversal) was 11% (inactive). For the same compound, the inhibition in test [7] was -6.97% (inactive); in test [8], -7.58% (inactive).

For `CC(C)(C)C(=O)Cn1c[n+](N)cn1`, the viability in test [1] was 103%; in test [3], 103% (inactive); in test [4] it was 86.1% (inactive); in test [5], 96.9% (inactive); in test [6] (setting [9]) it was 92.4%; in test [6] (setting [10]) it was 96.9%. Also, the Her2 level in test [2] is 86% (inactive). Also, the differential viability (reversal) in test [6] (H69AR cells + 2 uM doxorubicin) is 4.54% (inactive). For the same compound, the inhibition is -4.67% (inactive) in test [7] and 0.49% (inactive) in test [8].

For the compound `COC(=O)c1ccccc1NC(=O)c1noc2c1CCC2`, the viability is 93% in test [1]; 93% (inactive) in test [3]; 86.7% (inactive) in test [4]; 74.8% (inactive) in test [5]; 79.4% in test [6] (setting [9]); 74.8% in test [6] (setting [10]). Besides, the Her2 level in test [2] was 83.5% (inactive). For the same compound, the differential viability (reversal) in test [6] (H69AR cells + 2 uM doxorubicin) is -4.56% (inactive). In addition, the results for the inhibition in test [7] and in test [8] were -7.37% (inactive) and 2.55% (inactive), respectively.

`CCOc1cccc(C(=O)N(Cc2ccc(F)cc2)C2CCS(=O)(=O)C2)c1` (stereo not given): the viability was 97% in test [1]; 97% (inactive) in test [3]; 100% (inactive) in test [4]; 86.3% (inactive) in test [5]; 89.9% in test [6] (setting [9]); 86.3% in test [6] (setting [10]). Further, in test [2], the Her2 level is 98% (inactive). Further, the differential viability (reversal) in test [6] (H69AR cells + 2 uM doxorubicin) was -3.54% (inactive). The inhibition in test [7] was -1.82% (inactive); in test [8], -2.33% (inactive).

Consider `O=C(NCCCNC(=O)c1ccccn1)c1ccccn1`, for which the viability was 106% in test [1]; 106% (inactive) in test [3]; 79.6% (inactive) in test [4]; 91.5% (inactive) in test [5]; 92.1% in test [6] (setting [9]); 91.5% in test [6] (setting [10]). Besides, the Her2 level in test [2] is 75% (inactive). The differential viability (reversal) in test [6] (H69AR cells + 2 uM doxorubicin) was -0.68% (inactive). For the same compound, the inhibition is -5.89% (inactive) in test [7] and -3.49% (inactive) in test [8].

As for `CN(CC(=O)Nc1nccs1)S(=O)(=O)c1ccc(F)cc1`, the viability was 82% in test [1]; 82% (inactive) in test [3]; 92.1% (inactive) in test [4]; 95.2% (inactive) in test [5]; 103% in test [6] (setting [9]); 95.2% in test [6] (setting [10]). Further, the Her2 level in test [2] is 114% (inactive). The differential viability (reversal) in test [6] (H69AR cells + 2 uM doxorubicin) is -7.69% (inactive). In addition, the inhibition in test [7] was 0.78% (inactive); in test [8] it was -4.75% (inactive).

Turning to `O=C1N=C(N2CCOCC2)CS1`, the viability was 108% in test [1]; 108% (inactive) in test [3]; 103% (inactive) in test [4]; 104% (inactive) in test [5]; 98.3% in test [6] (setting [9]); 104% in test [6] (setting [10]). In test [2], the Her2 level was 110% (inactive). Besides, in test [6] (H69AR cells + 2 uM doxorubicin), the differential viability (reversal) is 5.3% (inactive). Also, the inhibition in test [7] is -4.27% (inactive); in test [8] it was -1.45% (inactive).

In the case of `COc1cccc(N2CCN(CC(=O)NCc3cccs3)CC2)c1`, the viability in test [1] was 108%; in test [3], 108% (inactive); in test [4], 128% (inactive); in test [5] it was 99% (inactive); in test [6] (setting [9]), 92.8%; in test [6] (setting [10]), 99%. Moreover, the Her2 level in test [2] is 100% (inactive). For the same compound, the differential viability (reversal) in test [6] (H69AR cells + 2 uM doxorubicin) is 6.28% (inactive). In addition, the results for the inhibition in test [7] and in test [8] were -3.38% (inactive) and -2.17% (inactive), respectively.

For the origin of these results see PubChem BioAssay.
